Values after ≈ are worked out from the molar mass of the structure shown. Active and inactive are the calls of the source. The rule behind the calls is not given here.
What was measured:
Staphylococcus aureus [1] = assay: Antibacterial activity against Staphylococcus aureus after 16 hrs by serial dilution method; format: functional
Bacillus subtilis [2] = assay: Antibacterial activity against Bacillus subtilis at 1.6125 to […] after 16 hrs by serial dilution method; format: functional, organism-based
Procedure, shortened: (§1)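 Tube broth dilution MIC in trypticase soya broth. Colonies from a fresh plate were grown 6 h at 37 °C, adjusted to […] with sterile PBS (10⁸ cfu/mL), then diluted 10³-fold in broth to 10⁵ cfu/mL. Compounds were serially diluted across six tubes per organism and 1 mL inoculum was added. Inoculum-only and broth-only controls were run. Incubation was 16 h at 37 °C. MIC was read as no visible growth.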

Escherichia coli [3] = assay: Antibacterial activity against Escherichia coli at 1.6125 to […] after 16 hrs by serial dilution method; format: functional, organism-based; procedure, shortened: as §1
Pseudomonas aeruginosa [4] = assay: Antibacterial activity against Pseudomonas aeruginosa at 1.6125 to […] after 16 hrs by serial dilution method; format: functional, organism-based; procedure, shortened: as §1
Staphylococcus aureus [5] = assay: Antibacterial activity against Staphylococcus aureus at 1.6125 to […] after 16 hrs by serial dilution method; format: functional, organism-based; procedure, shortened: as §1
Escherichia coli [6] = assay: Antibacterial activity against Escherichia coli after 16 hrs by serial dilution method; format: functional
Pseudomonas aeruginosa [7] = assay: Antibacterial activity against Pseudomonas aeruginosa after 16 hrs by serial dilution method; format: functional; procedure, shortened: as §1
Bacillus subtilis [8] = assay: Antibacterial activity against Bacillus subtilis after 16 hrs by serial dilution method; format: functional

| MIC (Staphylococcus aureus [1]) | MIC (Bacillus subtilis [2]) | MIC (Escherichia coli [3]) | MIC (Pseudomonas aeruginosa [4]) | MIC (Staphylococcus aureus [5]) | MIC (Escherichia coli [6]) | MIC (Pseudomonas aeruginosa [7]) | MIC (Bacillus subtilis [8]) | Structure (SMILES) |
| --- | --- | --- | --- | --- | --- | --- | --- | --- |
| 50 µg/mL (≈ 163 µM) | inactive | inactive | inactive | – | – | – | – | Cc1ccc(Nc2ncnc3c2Cc2ccccc2O3)cc1F |
| – | inactive | inactive | inactive | inactive | – | – | – | Clc1ccc(Nc2ncnc3c2Cc2ccccc2O3)c(Cl)c1 |
| 1.61 µg/mL (≈ 5.32 µM) | – | inactive | inactive | – | – | – | 1.61 µg/mL (≈ 5.32 µM) | Cc1ccc(C)c(Nc2ncnc3c2Cc2ccccc2O3)c1 |
| – | inactive | inactive | – | inactive | – | 25 µg/mL (≈ 84.4 µM) | – | Cc1cnc(Nc2ncnc3c2Cc2ccccc2O3)s1 |
| – | inactive | inactive | inactive | inactive | – | – | – | Cc1cc(C(F)(F)F)ccc1Nc1ncnc2c1Cc1ccccc1O2 |

More lines, now with the values behind:

| Structure (SMILES) | MIC (Staphylococcus aureus [1]) | MIC (Bacillus subtilis [2]) | MIC (Escherichia coli [3]) | MIC (Pseudomonas aeruginosa [4]) | MIC (Staphylococcus aureus [5]) | MIC (Escherichia coli [6]) | MIC (Pseudomonas aeruginosa [7]) | MIC (Bacillus subtilis [8]) |
| --- | --- | --- | --- | --- | --- | --- | --- | --- |
| c1ccc2c(c1)Cc1c(NC34CC5CCCC(C3)C5C4)ncnc1O2 (stereo not drawn) | – | inactive | – | – | inactive | 50 µg/mL (≈ 150 µM) | 50 µg/mL (≈ 150 µM) | – |
| c1ccc(CNc2ncnc3c2Cc2ccccc2O3)cc1 | 1.61 µg/mL (≈ 5.57 µM) | – | – | inactive | – | 25 µg/mL (≈ 86.4 µM) | – | 1.61 µg/mL (≈ 5.57 µM) |
| CO/N=C(\C(=O)N[C@@H]1C(=O)N2C(C(=O)O)=C(CSc3nc(=O)c(O)nn3C)CS[C@H]12)c1csc(N)n1 [CEFTRIAXONE] | 3.12 µg/mL (≈ 5.63 µM) | – | – | – | – | 1.61 µg/mL (≈ 2.91 µM) | 1.61 µg/mL (≈ 2.91 µM) | 1.61 µg/mL (≈ 2.91 µM) |
| Nc1ncnc2c1Cc1ccccc1O2 | – | inactive | inactive | inactive | inactive | – | – | – |
| c1ccc2c(c1)Cc1c(Nc3cccc4ccccc34)ncnc1O2 | 1.61 µg/mL (≈ 4.96 µM) | – | inactive | inactive | – | – | – | 1.61 µg/mL (≈ 4.96 µM) |
| c1ccc(CN2CCC(Nc3ncnc4c3Cc3ccccc3O4)CC2)cc1 | 1.61 µg/mL (≈ 4.33 µM) | – | – | inactive | – | 3.12 µg/mL (≈ 8.39 µM) | – | 1.61 µg/mL (≈ 4.33 µM) |
| Clc1ccc(CNc2ncnc3c2Cc2ccccc2O3)cc1 | 1.61 µg/mL (≈ 4.98 µM) | – | – | inactive | – | 50 µg/mL (≈ 154 µM) | – | 1.61 µg/mL (≈ 4.98 µM) |
